The record followed here is ChEMBL document CHEMBL3627702, “Navigating CYP1A Induction and Arylhydrocarbon Receptor Agonism in Drug Discovery. A Case History with S1P1 Agonists” (J Med Chem, 2015).

Structures are written as SMILES.

Series [1] can be described thus: Lipophilicity, log D of the compound at pH 7.4. As to conditions: buffer. Format: physicochemical.
Series [2] in a line: Dissociation constant, pKa of the compound. Type of series: physicochemical.
Series [3] deals with CYP1A1. Briefly: Induction of CYP1A1 mRNA expression in Sprague-Dawley rat hepatic microsomes at 25 mg/kg, po QD for 4 days relative to control. Type of series: ADME, organism-based, Liver. The note with it: read-out: FC. In a few lines: (§1)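 Male CD rats (226–325 g, n = 3) were dosed by oral gavage once daily for 4 days as a 1% w/v aqueous methylcellulose suspension (3–6 mg/mL, 5 mL/kg). At the end of the study, a left lateral liver lobe section was placed in RNALater and homogenised in TRIzol. RNA was purified, DNase-treated and converted to cDNA, and Cyp1a1 was read on low-density TaqMan arrays.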

Series [4] has as its system CYP1A2. The series can be described thus: Induction of CYP1A2 mRNA expression in Sprague-Dawley rat hepatic microsomes at 25 mg/kg, po QD for 4 days relative to control. As to conditions: read-out: FC. Format: ADME, organism-based, Liver.
The nature of series [5]: Cmax in Sprague-Dawley rat at 25 mg/kg, po QD measured on day 1. Type of series: ADME, organism-based. Further details: dose 25 mg/kg, route oral. The note with it: in vivo. In a few lines: (§2)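 Male CD rats (226−325 g), n = 3, given the compound once daily by oral gavage for 4 days. Vehicle was 1% (w/v) methylcellulose aq suspension at 3−6 mg/mL, dosed at 5 mL/kg (target 15−30 mg/kg). Tail vein blood was taken on days 1 and 4 up to 24 h postdose. Blood was diluted 1:1 with water, extracted by acetonitrile protein precipitation and analysed by LC−MS/MS against calibration standards in diluted blood.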

A short description of series [6]: Cmax in Sprague-Dawley rat at 25 mg/kg, po QD measured on day 4. Type of series: ADME, organism-based. Further details: dose 25 mg/kg, route oral. As to conditions: in vivo. In a few lines:
as §2

Series [7] can be described thus: AUC in Sprague-Dawley rat at 25 mg/kg, po QD measured on day 1. Type of series: ADME, organism-based. The note with it: in vivo. An outline of the steps: as §2
Series [8] can be described thus: AUC in Sprague-Dawley rat at 25 mg/kg, po QD measured on day 4. Type of series: ADME, organism-based. As to conditions: in vivo. An outline of the steps: as §2
Series [9] relates to Rattus norvegicus. Briefly: Dose normalized AUC in Sprague-Dawley rat at 25 mg/kg, po QD measured on day 1. Format: ADME, organism-based. The note with it: in vivo. An outline of the steps:
as §2

Series [10] relates to Rattus norvegicus. The series can be described thus: Dose normalized AUC in Sprague-Dawley rat at 25 mg/kg, po QD measured on day 4. Format: ADME, organism-based. As to conditions: in vivo. In a few lines:
as §2

Series [11] has as its system CYP1A1. The series can be described thus: Induction of CYP1A1 mRNA expression in Sprague-Dawley rat hepatic microsomes at 24 mg/kg, po QD for 4 days relative to control. Type of series: ADME, organism-based, Liver. The note with it: read-out: FC. In a few lines: as §1
In series [12] the test system is CYP1A2. Briefly: Induction of CYP1A2 mRNA expression in Sprague-Dawley rat hepatic microsomes at 24 mg/kg, po QD for 4 days relative to control. Type of series: ADME, organism-based, Liver. The note with it: read-out: FC.
A short description of series [13]: Cmax in Sprague-Dawley rat at 24 mg/kg, po QD measured on day 1. Type of series: ADME, organism-based. Further details: dose 24 mg/kg, route oral. As to conditions: in vivo. An outline of the steps: as §2
Series [14] is described as follows: Cmax in Sprague-Dawley rat at 24 mg/kg, po QD measured on day 4. As to conditions: in vivo. Also noted: dose 24 mg/kg, route oral. Type of series: ADME, organism-based. An outline of the steps:
as §2

A short description of series [15]: AUC in Sprague-Dawley rat at 24 mg/kg, po QD measured on day 1. Type of series: ADME, organism-based. As to conditions: in vivo. An outline of the steps: as §2
A short description of series [16]: AUC in Sprague-Dawley rat at 24 mg/kg, po QD measured on day 4. Format: ADME, organism-based. The note with it: in vivo. In a few lines:
as §2

Series [17] deals with Rattus norvegicus. Briefly: Dose normalized AUC in Sprague-Dawley rat at 24 mg/kg, po QD measured on day 1. Type of series: ADME, organism-based. As to conditions: in vivo. In a few lines: as §2
Series [18] deals with Rattus norvegicus. Briefly: Dose normalized AUC in Sprague-Dawley rat at 24 mg/kg, po QD measured on day 4. Type of series: ADME, organism-based. The note with it: in vivo. In a few lines:
as §2

A short description of series [19]: Oral bioavailability in CD rat at 3 mg/kg. Format: ADME, organism-based. As to conditions: in vivo. In a few lines: (§3)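 Male CD rats cannulated in the femoral and jugular veins, n = 3, crossover design. Day 1: 1 h iv infusion at 1 mg/kg (0.2 mg/mL in ≤5% DMSO/≥95% 10% Kleptose in saline, 5 mL/kg/h). Day 2: oral gavage at 3 mg/kg (0.6 mg/mL in 1% methylcellulose, 5 mL/kg). Blood assayed by LC–MS/MS after acetonitrile precipitation.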

Series [20] is described as follows: Half life in CD rat at 1 mg/kg, iv. Format: ADME, organism-based. As to conditions: in vivo. An outline of the steps: (§4)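 Male CD rats carried femoral vein (dosing) and jugular vein (sampling) cannulae and recovered at least 2 days. They received a 1 h iv infusion at 5 mL kg−1 h−1, target 1 mg/kg, at 0.2 mg/mL in DMSO/10% Kleptose in saline (≤5%:≥95%). pH was adjusted to 8.0 if needed and the solution filtered. Definitive studies used n = 3 in crossover; others used single animals.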

The nature of series [21]: Volume of distribution at steady state in CD rat at 1 mg/kg, iv. As to conditions: in vivo, read-out: Vdss. Type of series: ADME, organism-based. In a few lines:
as §3

Series [22] is described as follows: Blood clearance in CD rat at 1 mg/kg, iv. Type of series: ADME, organism-based. In a few lines:
as §4

The logD is the decadic logarithm of the distribution of all forms, ionised or not, between an organic phase and buffer at a given pH. For orientation: pKa means the pH at which an ionisable group is half protonated. Read a low pKa as a stronger acid or weaker base. A word on the Cmax: it is the highest concentration seen after dosing. Broadly, the AUC is the area under the concentration-time curve, a measure of exposure. A higher AUC goes with more exposure. A word on the bioavailability: it is dose-corrected exposure relative to a reference, in per cent. Broadly, the half-life is how long it takes for the measured level to halve. Low readings indicate fast loss, high ones slow loss. In general, clearance refers to the volume of plasma or blood freed of the substance per unit of time. A higher clearance goes with a high capacity for elimination.

Consider `Cc1c(-c2noc(-c3ccc(OC(C)C)c(C#N)c3)n2)ccc2c1CCN(C[C@H](O)CO)CC2`, for which the logD in [1] was found to be 2.36. Besides, the pKa in [2] was determined as 8.4. For the same molecule, the fold induction at 96 h in [3] worked out at 215; in series [4] it was 2.2. Besides, the Cmax in series [5] amounted to 730 ng/mL; in series [6], 870 ng/mL. The AUC was 13200 ng·h/mL in series [7] and 15600 ng·h/mL in [8]. Also, the AUC/dose in series [9] came out at 31 kg·min/L; in series [10], 38 kg·min/L.
On to `Cc1c(-c2noc(-c3cnc(NC(C)C)c(C#N)c3)n2)ccc2c1CCN(C(CO)CO)CC2`, for which the logD in [1] stood at 2.44. Further, the pKa in [2] was determined as 8.3. For the same molecule, the fold induction at 96 h in [11] was determined as 81; in [12], 2. The results for the Cmax in series [13] and in [14] were 1140 ng/mL and 1350 ng/mL, respectively. In addition, the figures for the AUC in series [15] and in series [16] were 17000 ng·h/mL and 24900 ng·h/mL, respectively. Besides, the AUC/dose in [17] came out at 43 kg·min/L; in [18] it was 63 kg·min/L.
For `CC(C)Nc1ncc(-c2nc(-c3ccc4c(c3)CCN(C(CO)CO)CC4)no2)cc1C#N`, the bioavailability in series [19] stood at 67%. In addition, the half-life in [20] is 8.1 h. The Vd in [21] amounted to 10.9 L/kg. This molecule registered a clearance in series [22] of 22 mL/min/kg. In [1], this molecule displayed a logD of 2.63. Further, the pKa in series [2] was determined as 8.1. Besides, the fold induction at 96 h in series [11] came out at 100; in series [12], 2. Moreover, the Cmax in series [13] is 1010 ng/mL; in series [14], 1220 ng/mL. The figures for the AUC in series [15] and in series [16] were 15300 ng·h/mL and 21300 ng·h/mL, respectively. The AUC/dose is 38 kg·min/L in series [17] and 55 kg·min/L in series [18].
